These results are taken from publication PMC3042036 (Pharmacological research : the official journal of the …, 2010).

Data set [1] is described as follows: Plasma and brain compound concentrations after i.p. administration to mice. It counts as in vivo, mice (B6C3F1). To be noted: for concentration at 2 h / Kp at 2 h: 5 mg/kg; for B/P (Brain-to-Plasma ratio) / Brain drug level / Plasma drug level: mice; for B/P (Brain-to-Plasma ratio): total drug. The procedure, abridged:
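Male B6C3F1 mice are dosed i.p. with test compound in DMSO. Brains are sonicated in 10 mM ammonium acetate, pH 5.7 (1:2 w/v). Plasma comes from blood collected with EDTA and spun 10 min at 4500g, 4°C. Each 50 μl aliquot is precipitated with 0.2 ml acetonitrile and spun at 15,000g. Supernatants are quantified by LC-MS/MS.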

Data set [2] relates to Tg mice that express human tau. To be noted: cited from earlier work.
The subject of data set [3] is optic nerve (ON) acetyl-tubulin. As to the kind of experiment: Optic nerve acetyl-tubulin ELISA after administration to mice. The class given is in vivo, mice (B6C3F1). To be noted: 1, 3 and 10 mg/kg i.p., 16 hours after dosing. The gist of the method: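 Male B6C3F1 mice (2–3 months, n=3/treatment) get a single i.p. dose of test compound in DMSO, volume scaled to body weight. Optic nerves are taken 16 hours later and sonicated 1:5 w/v in RIPA with inhibitors. Acetyl-tubulin is measured by α-tubulin-capture/HRP-acetyl-tubulin ELISA at 450 nm, using duplicate serial inputs. Values are read off a vehicle-control input curve and normalized to vehicle mice.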
(In an ELISA, binding on a coated surface is turned into a signal by an enzyme label.)

Data set [4] has as its target T1, Pgp (human MDR1) in MDCK-MDR cells (Homo sapiens, UniProt P08183). As to the kind of experiment: MDCK-MDR bi-directional permeability assay. To be noted: 5 μM test compound; for Papp (A-B) / Papp (B-A): pH 7.4.
The test system of data set [5] is acetyl-tubulin in PC12 cells. As to the kind of experiment: Acetyl-tubulin levels in PC12 cells. The class given is cell-based. To be noted: 24 hours treatment, increasing concentrations.
Data set [6] deals with brain acetyl-tubulin. As to the kind of experiment: Brain acetyl-tubulin ELISA after administration to mice. The class given is in vivo, mice (B6C3F1). To be noted: for Brain acetyl-tubulin relative to vehicle: 16 hours after dosing. The gist of the method:
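Young male B6C3F1 mice (2–3 months) get a single i.p. dose of test compound in DMSO (~40 μl, scaled to body weight), n=3–6 per group. Brain hemispheres are sonicated 1:5 w/v in RIPA with protease inhibitors and trichostatin A. Sandwich ELISA uses 12G10 α-tubulin capture and HRP-acetyl-tubulin detection at 450 nm. Inputs run from 60 to 2.2 ng/μl in duplicate and are fit to the vehicle input curve.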

In data set [7] the target is P-gp (human MDR1) (Homo sapiens, UniProt P08183). As to the kind of experiment: MDCK-MDR bi-directional permeability assay. To be noted: dog, MDCK-MDR1, pH 7.4.
Sequence of P-gp (human MDR1) (P08183 whole entry): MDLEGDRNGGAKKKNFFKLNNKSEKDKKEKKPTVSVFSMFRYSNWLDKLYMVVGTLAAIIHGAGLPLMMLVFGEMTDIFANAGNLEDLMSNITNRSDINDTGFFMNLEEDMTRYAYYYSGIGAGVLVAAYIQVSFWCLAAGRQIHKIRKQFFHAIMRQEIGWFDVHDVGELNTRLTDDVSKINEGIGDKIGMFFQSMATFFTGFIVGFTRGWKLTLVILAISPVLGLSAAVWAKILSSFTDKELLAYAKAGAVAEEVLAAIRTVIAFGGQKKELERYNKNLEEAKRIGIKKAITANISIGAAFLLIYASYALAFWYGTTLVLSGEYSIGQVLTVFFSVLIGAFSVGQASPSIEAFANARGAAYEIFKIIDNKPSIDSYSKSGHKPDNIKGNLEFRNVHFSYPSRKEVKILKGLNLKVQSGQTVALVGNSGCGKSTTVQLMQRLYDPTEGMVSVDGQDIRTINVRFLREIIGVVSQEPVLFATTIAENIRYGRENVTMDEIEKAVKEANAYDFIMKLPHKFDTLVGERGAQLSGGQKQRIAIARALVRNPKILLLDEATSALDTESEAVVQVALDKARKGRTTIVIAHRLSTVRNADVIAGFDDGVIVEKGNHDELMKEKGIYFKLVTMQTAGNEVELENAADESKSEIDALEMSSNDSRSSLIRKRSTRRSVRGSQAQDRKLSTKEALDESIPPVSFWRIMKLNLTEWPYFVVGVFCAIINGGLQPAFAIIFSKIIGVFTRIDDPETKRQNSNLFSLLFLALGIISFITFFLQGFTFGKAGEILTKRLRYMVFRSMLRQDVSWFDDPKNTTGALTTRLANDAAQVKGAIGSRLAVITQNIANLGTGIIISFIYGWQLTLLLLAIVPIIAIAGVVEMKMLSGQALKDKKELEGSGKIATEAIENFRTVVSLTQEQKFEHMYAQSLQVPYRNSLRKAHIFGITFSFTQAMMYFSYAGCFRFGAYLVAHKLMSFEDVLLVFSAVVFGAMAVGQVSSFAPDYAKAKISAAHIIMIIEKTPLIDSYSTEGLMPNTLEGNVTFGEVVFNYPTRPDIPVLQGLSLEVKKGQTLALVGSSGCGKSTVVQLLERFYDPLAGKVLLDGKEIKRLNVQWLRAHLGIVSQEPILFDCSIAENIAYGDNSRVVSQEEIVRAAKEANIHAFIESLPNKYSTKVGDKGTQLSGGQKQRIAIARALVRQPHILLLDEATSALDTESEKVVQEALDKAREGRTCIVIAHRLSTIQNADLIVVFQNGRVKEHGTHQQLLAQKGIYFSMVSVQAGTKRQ
The target of data set [8] is T1, Pgp (human MDR1) in MDCK-MDR cells. As to the kind of experiment: Inhibition of Pgp-mediated transport of digoxin in MDCK-MDR cells. To be noted: 10 μM digoxin + 5 μM test compound.
Setting [9] is: male, B6C3F1, mouse, plasma, ip.
Where [10] appears, read: male, B6C3F1, mouse, brain, intraperitoneal, 3 mg/kg.
Setting [11] is: male, B6C3F1, mouse, brain, ip, 10 mg/kg.
Where [12] appears, read: male, B6C3F1, mouse, brain/plasma, ip.

Molecules are shown by their SMILES.

T1 sequence (P08183 whole entry): as above

`CC(=O)O[C@H]1C(=O)[C@@]2(C)[C@H]([C@H](OC(=O)c3ccccc3)[C@]3(O)C[C@H](OC(=O)[C@H](O)[C@@H](NC(=O)c4ccccc4)c4ccccc4)C(C)=C1C3(C)C)[C@]1(OC(C)=O)CO[C@@H]1C[C@@H]2O` [Paclitaxel, reference compound]: the concentration at 2 h was 85 ng/g in data set [1] (male, B6C3F1, mouse, brain, ip) and 1290 ng/mL in data set [1] (setting [9]). Moreover, in data set [1] (i.p. 5 mg/kg, 2 hours), the “B/P (Brain-to-Plasma ratio)” value amounted to 0.07. In data set [2] (drug absorption at peripheral neuromuscular junctions), the “Effect in Tg mice that over-express human tau” value was “increased MT density and marked improvement in motor function”.

With `C/C1=C/C[C@@H](/C(C)=C/c2csc(CO)n2)OC(=O)C[C@H](O)C(C)(C)C(=O)[C@H](C)[C@@H](O)[C@@H](C)/C=C/C1` [CNDR-88], in data set [1] (i.p. 5 mg/kg, 2 hours), the Brain drug level amounted to 30 ng/g, the Plasma drug level was found to be 12 ng/mL and the “B/P (Brain-to-Plasma ratio)” value came to 2.6. For the same compound, in data set [1] (i.p. 10 mg/kg, 24 hours), the Brain drug level is reported as 45 ng/g, the Plasma drug level came out at 6.1 ng/mL and the “B/P (Brain-to-Plasma ratio)” value stood at 7.3. In addition, the “ON acetyl-tubulin relative to vehicle (in words)” value in data set [3] is “neither CNDR-86 nor CNDR-88 elicited a change at any dose”. For the same compound, in data set [4], the “Papp (A-B)” value is reported as 0.8 10^−6 cm/s and the “Papp (B-A)” value is 58.6 10^−6 cm/s.

The Kp is the ratio of the level in a tissue or fluid to that in plasma or blood. Broadly, the Papp A→B is how fast a substance crosses the layer from the apical side. As usually defined, the Papp B→A is how fast a substance crosses the layer from the basolateral side. For orientation: efflux ratio means the permeability from basolateral to apical divided by that in the opposite direction, in the common usage. Turning to `C/C1=C/C[C@@H](/C(C)=C/c2csc(C)n2)OC(=O)C[C@H](O)C(C)(C)C(=O)[C@H](C)[C@@H](O)[C@@H](C)CCC1` [CNDR-66, Epothilone D], the “Brain elimination half-life compared with plasma” value in data set [1] (full pharmacokinetic analysis, data not shown) was “far exceeded that observed in the plasma”. This compound also showed a concentration at 7 days in data set [1] (setting [10]) of 8.3 ng/g. In data set [1] (setting [10]), this compound gave a concentration at 10 days of 1.8 ng/g. The concentration at 2 h was determined as 109 ng/g in data set [1] (male, B6C3F1, mouse, brain, ip) and 14 ng/mL in data set [1] (setting [9]). Besides, the concentration at 24 h in data set [1] (setting [11]) was found to be 64 ng/g. In data set [1] (setting [12]), this compound displayed a Kp at 2 h of 7.6. Moreover, the Plasma drug level result in data set [1] (i.p. 10 mg/kg, 24 hours) is reported as “BLD”. For the same compound, the “Amount of acetyl-tubulin in PC12 cells” value in data set [5] is reported as “significant concentration-dependent increase”. For the same compound, the Brain acetyl-tubulin levels entry in data set [6] (single 1 mg/kg, 7 days after dosing) is given as “significant increase of brain acetyl-tubulin”; in data set [6] (single 3 mg/kg, 6 and 10 days after dosing) it was “increased acetyl-tubulin levels”; in data set [6] (single 3 mg/kg, 7 days after dosing), “increase of acetyl-tubulin”; in data set [6] (single 3 mg/kg, 14 days after dosing) it was “statistically insignificant change”; in data set [6] (single 6 mg/kg, 7 days after dosing, compared with 3 mg/kg), “not further increased”. Besides, the “ON acetyl-tubulin relative to vehicle (in words)” value in data set [3] is “elevation of acetyl-tubulin at all doses”. Also, the “Effect in Tg mice that express mutant human tau” value in data set [2] was “improve CNS axonal integrity, MT density and cognitive performance”. Also, the Papp A→B at 2 h, 5 µM in data set [7] was determined as 30 ×10⁻⁶ cm/s. The same compound gave an apparent permeability from basolateral to apical (Papp B→A) at 2 h, 5 µM in data set [7] of 46.8 ×10⁻⁶ cm/s. Moreover, the efflux ratio at 2 h, 5 µM in data set [7] is 1.6. The “Efflux Ratio (B-A)/(A-B)” value in data set [4] is reported as “near unity”. The “Inhibition of Pgp transport of digoxin (in words)” value in data set [8] is on record as “potent inhibitor of Pgp transport”.

For `C/C1=C/C[C@@H](/C(C)=C/c2csc(CO)n2)OC(=O)C[C@H](O)C(C)(C)C(=O)[C@H](C)[C@@H](O)[C@@H](C)CCC1` [CNDR-89, 12,13-desoxy-epothilone F], in data set [1] (i.p. 5 mg/kg, 2 hours), the Brain drug level was found to be 24 ng/g, the Plasma drug level was found to be 6.8 ng/mL and the “B/P (Brain-to-Plasma ratio)” value came out at 3.5. Moreover, in data set [1] (i.p. 10 mg/kg, 24 hours), the Brain drug level is 13 ng/g and the Plasma drug level entry is recorded as “BLD”. Moreover, the “Brain acetyl-tubulin relative to vehicle” value in data set [6] (3 mg/kg i.p.) is on record as “increase of acetyl-tubulin relative to vehicle”. For the same compound, the “Brain acetyl-tubulin relative to vehicle” value in data set [6] (10 mg/kg i.p.) is on record as “no effect”. The “ON acetyl-tubulin relative to vehicle (in words)” value in data set [3] is on record as “only resulted in an increase of the stabilized MT biomarker at 10 mg/kg”. In addition, in data set [4], the “Papp (A-B)” value is 2.3 10^−6 cm/s and the “Papp (B-A)” value is on record as 63 10^−6 cm/s.

Turning to `C/C(=C\c1csc(C)n1)[C@@H]1C[C@@H]2O[C@]2(C)CCC[C@H](C)[C@H](O)[C@@H](C)C(=O)C(C)(C)[C@@H](O)CC(=O)N1` [CNDR-90, ixabepilone, reference compound], the concentration at 2 h in data set [1] (male, B6C3F1, mouse, brain, ip) was 142 ng/g; in data set [1] (setting [9]) it was 319 ng/mL. In addition, the concentration at 24 h in data set [1] (setting [11]) turned out to be 107 ng/g; in data set [1] (male, B6C3F1, mouse, plasma, ip, 10 mg/kg), 41 ng/mL. Moreover, in data set [1] (setting [12]), the Kp at 2 h worked out at 0.4. In addition, the Kp at 24 h in data set [1] (male, B6C3F1, mouse, brain/plasma, ip, 10 mg/kg) was found to be 2.6.
